Tn6 DDE FP: DD(E)-Tn6 binding inhibition, primary FP screen. P02675. Fibrin DD(E) TRITC-Tn6 fluorescence polarization displacement. inhibition, % at 8.3 µM. actives 0.21% (n = 370,000);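 active = inhibition above a per-campaign cutoff: mean of compounds within control limits plus 3 SD, cut at about 15% in these data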
Target sequence (P02675 whole entry, looked up): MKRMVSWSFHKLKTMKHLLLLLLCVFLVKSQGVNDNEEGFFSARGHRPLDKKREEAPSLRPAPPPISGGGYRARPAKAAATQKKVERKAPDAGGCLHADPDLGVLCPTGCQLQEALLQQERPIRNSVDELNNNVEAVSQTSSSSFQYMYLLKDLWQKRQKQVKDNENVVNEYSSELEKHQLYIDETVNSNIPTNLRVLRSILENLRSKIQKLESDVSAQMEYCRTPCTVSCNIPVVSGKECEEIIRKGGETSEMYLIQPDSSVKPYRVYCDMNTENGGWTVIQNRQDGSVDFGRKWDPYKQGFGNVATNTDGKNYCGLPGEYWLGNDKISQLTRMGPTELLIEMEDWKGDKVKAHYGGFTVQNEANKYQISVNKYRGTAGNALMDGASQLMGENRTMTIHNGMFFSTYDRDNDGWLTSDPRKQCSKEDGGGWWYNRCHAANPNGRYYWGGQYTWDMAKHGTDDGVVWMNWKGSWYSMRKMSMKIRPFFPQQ
CRFBP-R2 block: CRF-BP/CRF-R2 complex antagonism; AID 588475; HEK293 CRF-R2/CRF-BP, CRF-induced calcium fluorescence; inhibition, % at 11.8 µM; actives 0.59% (n = 350,000);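 active = inhibition of the ligand-induced calcium signal above about 50% at the single tested concentration, limit read from the data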
DDE Tn7 FP inh: inhibitors of Tn7 peptide binding to human fibrin DD(E) | P02675 | FP displacement of FITC-Tn7 peptide from fibrin DD(E); 0% = median of compound wells per plate | inhibition, % at 8.3 µM | actives 0.13% (n = 370,000) | AID 720508;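 active = inhibition above the mean of compounds falling within the control limits plus 3 SD of them, cut at about 14% in these data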
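Test system: human clot-derived fibrin DD(E) complex / Quantity: 2 µM final DD(E) protein / Incubation: 10 min plus 3 h, room temperature / Measured by: fluorescence polarization / Benchmarks: high control of 10 µM Aha-Tn7 peptide / Replicates: singlicate testing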
CRFBP-R2 agonist: agonists of human CRF-binding protein/CRF-R2 receptor complex; HEK293 CRF-R2/CRF-BP, calcium dye fluorescence (FLIPR); percent of saturating CRF peptide response; activation, % at 13.2 µM; actives 0.46% (n = 350,000); AID 588473;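 active = activation of at least 50%, plus an integration ratio under a set limit after plate pattern correction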
Large screens that a line does not name were inactive. The list is not random: actives were taken first. Their share in the collection is about 1.3%.

CCCCCCCCN1CCS(=O)(=O)N(Cc2ccc(Cl)cc2)C(C(=O)OC)C1 (stereo not given)	none (no result: CRFBP-R2 block, CRFBP-R2 agonist)
N/C(=N\OCC(=O)Nc1ccccc1)c1nonc1N	CRFBP-R2 block 69
Cn1ccnc1SCc1cn2ccccc2n1	CRFBP-R2 block 72
CCCN1CCCCC(NC(=O)c2ccccc2C)C1=O (stereo not given)	none (no result: CRFBP-R2 block, CRFBP-R2 agonist)
Cc1nc(N2CCOCC2)c(C#N)c2c1COC(C)(C)C2	none
CN1CCc2c(sc3c2C(=O)NC(/C=C\c2ccccc2)N3)C1 (stereo not given)	none
C[C@H]1COc2c3ccccc3nn21	none (no result: CRFBP-R2 block, CRFBP-R2 agonist)
Cc1nn(Cc2ccc(Cl)cc2)c(C)c1NC(=O)c1ccc([N+](=O)[O-])cc1	CRFBP-R2 block 56
O=[N+]([O-])c1ccc(-c2ccc(/C=N/Nc3nc(N4CCCCC4)nc(N4CCCCC4)n3)o2)cc1	CRFBP-R2 agonist 69
O=C(COc1ccc(S(=O)(=O)NC2CCCCC2)cc1Cl)NCc1cccnc1	CRFBP-R2 block 80
Cc1ccc(S(=O)(=O)n2nc(OC(=O)c3ccco3)cc2N)cc1	CRFBP-R2 block 60
O=C(CCn1nc(-c2ccccc2)ccc1=O)N1CCOCC1	CRFBP-R2 block 120
CCOc1ccc(NC(=O)CCCN2C(=O)C(c3ccccc3)Oc3cccnc32)cc1 (stereo not given)	CRFBP-R2 block 57
CCOC(=O)c1c(CC(C)C)csc1NC(=O)c1ccccc1C(=O)O	none
C/C(Cl)=C/Cn1c(NCCCn2ccnc2)nc2c1c(=O)[nH]c(=O)n2C	none
C[C@H](CO)N1C[C@H](C)[C@@H](CN(C)S(=O)(=O)c2ccccc2)Oc2c(NC(=O)Nc3ccc(C(F)(F)F)cc3)cccc2C1=O	none
CCOC(=O)c1c(-c2ccccc2)csc1NC(=O)/C(C#N)=C\c1ccc(O)c(OC)c1	CRFBP-R2 agonist 132
O=C(N/N=C/c1ccc(O)c2ncccc12)c1cccc(Br)c1	CRFBP-R2 agonist 124
CC(c1ccco1)N(C(=O)c1ccccc1NS(=O)(=O)c1ccc(Cl)c([N+](=O)[O-])c1)c1ccccn1 (stereo not given)	CRFBP-R2 block 52
COc1ccc(OC)c(-c2nnc3n2N=C(c2ccc(OC)c(OCC4CC4)c2)CS3)c1	CRFBP-R2 block 59 (no result: Tn6 DDE FP, DDE Tn7 FP inh)
Clc1ccccc1NN(Cc1ccncc1)c1ccccc1Cl	CRFBP-R2 block 53
O=C(Nc1cccc2[nH]ncc12)NS(=O)(=O)c1ccccc1	Tn6 DDE FP 60
COc1cccc(/C=C2\SC(=S)N(NS(=O)(=O)c3ccccc3)C2=O)c1OC	CRFBP-R2 block 63
Cc1cc(/C=N/NC(N)=S)c(O)c(/C=N/NC(N)=S)c1	DDE Tn7 FP inh 43, CRFBP-R2 agonist 157
COC(=O)CCC(=O)OC1(C)C(=O)C=C2C=C(C3CC3)N(C3CCCCC3)C=C2C1=O (stereo not given)	none
Clc1ccc(-n2c(SCc3cccc4ccccc34)nnc2-c2ccccn2)cc1	none (no result: CRFBP-R2 block, CRFBP-R2 agonist)
COc1ccc(/C=N/n2c(-c3n[nH]c4c3CCC4)n[nH]c2=S)cc1	CRFBP-R2 block 100
Cc1cccc(Cn2cc(CN3CC(N4CCN(CCOC(=O)c5cc6ccccc6o5)CC4)CS3(=O)=O)nn2)c1 (stereo not given)	none (no result: CRFBP-R2 block, CRFBP-R2 agonist)
COc1ccc(CCN(Cc2cccs2)S(=O)(=O)c2ccc(C)s2)cc1OC	none (no result: CRFBP-R2 block, CRFBP-R2 agonist)
O=C(Nc1nnc(-c2cccs2)o1)c1cccc(C(F)(F)F)c1	CRFBP-R2 agonist 81
CN1CCCCC(NC(=O)c2ccc3ccccc3c2)C1=O (stereo not given)	none (no result: CRFBP-R2 block, CRFBP-R2 agonist)
Cc1cc(NS(=O)(=O)c2ccc(NC(=O)CSc3nnc(SCc4ccc(Cl)cc4)s3)cc2)nc(C)n1	none (no result: CRFBP-R2 block, CRFBP-R2 agonist)
O=C1c2[nH]nc(-c3ccccc3)c2C(c2ccc(F)cc2)N1Cc1ccccc1 (stereo not given)	none (no result: CRFBP-R2 block, CRFBP-R2 agonist)
O=C1C(=Cc2ccncc2)CCCc2ccccc21	CRFBP-R2 block 70
O=S(=O)(c1ccccc1)c1cnn(-c2ccccc2)c1-c1ccc(F)cc1	CRFBP-R2 block 51
N#Cc1cccc(NCC(=O)Nc2ccc3c(c2)OCCO3)c1	CRFBP-R2 block 80
Cc1ccc(NC(=O)CSc2nnc3ccc(-c4ccncc4)nn23)cc1	none
COc1cccc(Cn2cc(COC(=O)N3CCOCC3)nn2)c1	none (no result: CRFBP-R2 block, CRFBP-R2 agonist)
COc1cccc(C(=O)Nc2ccc(C(=O)NCC3COc4ccccc4O3)cc2)c1 (stereo not given)	none (no result: CRFBP-R2 block, CRFBP-R2 agonist)
CC(=O)Nc1cccc(-n2nnc(SCC(=O)c3ccccc3)n2)c1	none
CN(C)CCCn1c2c3ccccc3ccc2c2oc(=O)c3ccccc3c21	DDE Tn7 FP inh 17
COc1ccc(CNC(=O)[C@H](C)NC(=O)C2CCN(S(=O)(=O)c3ccc(F)cc3)CC2)cc1	CRFBP-R2 block 82
CSc1ccc(C2NC(=O)c3c(sc4c3CCN(C)C4)N2)cc1 (stereo not given)	none
O=C(COC(=O)Cc1cccs1)NCC(=O)Nc1ccc(F)cc1	none
CCC1(c2ccc(F)cc2)NC(=O)N(CC(=O)N2CCc3ccccc32)C1=O (stereo not given)	CRFBP-R2 agonist 53
COc1ccc(NS(=O)(=O)c2ccc(N3CCOCC3)c(NC(=O)C(C)C)c2)cc1	CRFBP-R2 block 100
Cc1cccnc1NC(=O)C(C)Oc1ccccc1 (stereo not given)	CRFBP-R2 block 80
Nc1ccc2c(c1)Cc1cc([N+](=O)[O-])ccc1-2	CRFBP-R2 agonist 111
Cn1c(/C(C#N)=C/c2ccc(O)cc2)nc2ccccc21	none
Cn1c(-c2ccc(-c3ccccc3)cc2)c[nH]c1=S	CRFBP-R2 block 108
C=CCn1c(SCc2cccc(C(F)(F)F)c2)nnc1-c1ccc(OC)cc1	none (no result: CRFBP-R2 block, CRFBP-R2 agonist)
CCOc1ccc(NS(=O)(=O)c2ccc(C(=O)NCC(c3ccco3)N3CCCC3)cc2)cc1 (stereo not given)	CRFBP-R2 agonist 63
Cc1ccc(C(=O)Oc2coc(CSc3ncccn3)cc2=O)cc1[N+](=O)[O-]	none (no result: CRFBP-R2 block, CRFBP-R2 agonist)
Cc1ccc(NC(=O)COC(=O)c2ccc3c(c2)OCCO3)cc1S(=O)(=O)N1CCOCC1	none
COc1ccc(-n2c(SCC(=O)Nc3ccc(S(=O)(=O)Nc4nccs4)cc3)nnc2-c2ccco2)cc1	none (no result: CRFBP-R2 block, CRFBP-R2 agonist)
CCCOc1cc(N(CC)CC)ccc1/C=C(/C#N)c1nc2ccc(C)cc2[nH]1	CRFBP-R2 agonist 107
Cc1ccc(CCNC(=O)C2CCCN(S(=O)(=O)N3CC(C)CC(C)C3)C2)cc1 (stereo not given)	CRFBP-R2 block 85
COc1ccc(C(=O)NCC2CCN(C(=O)C(=O)c3cc4ccccc4o3)CC2)c(OC)c1	none (no result: CRFBP-R2 block, CRFBP-R2 agonist)
O=[N+]([O-])c1ccc(-c2ccc(/C=N/Nc3nc(N4CCCC4)nc(N4CCCC4)n3)o2)cc1	CRFBP-R2 agonist 129
Cc1ncc(C(O)c2ccc(N(C)C)cc2)n1Cc1ccccc1 (stereo not given)	none
CCOC(=O)N1CCC(NC(=O)CCC(=O)N2CCOc3ccccc32)CC1	none
CCN(CC)C(=O)CC[C@H]1CC[C@]2(CCCN(C3CCCCC3)C2)O1	none (no result: CRFBP-R2 block, CRFBP-R2 agonist)
COc1cccc(-c2cc(CNC(=O)[C@H]3O[C@@H](n4cnc(C(N)=O)n4)[C@H](O)[C@@H]3O)no2)c1	none (no result: CRFBP-R2 block, CRFBP-R2 agonist)
O=C(N/N=C/c1c(O)n(-c2ccc(Cl)cn2)c(=O)c2ccccc12)C1CC1	none
COc1cc(/C=C(/C#N)c2nc3ccccc3[nH]2)ccc1OC(=O)c1ccco1	none
